# This is one part of a sample in which hits are shown more often than they occur.
# T cruzi intra: inhibitors of intracellular Trypanosoma cruzi; intracellular Trypanosoma cruzi in host cells, plate reader; activity score (inhibition), % at 5.01 µM; 22,000 compounds, 4.9% hits; AID 651903; in the data active means activity score above about 55%;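 further: parasites and compound incubated about four days before reading; 0% = median of neutral control wells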
# A1 apoptosis 2: compounds inhibiting A1, read as caspase activation. MEF A1-2A-BIM cells, caspase-Glo luminescence, 3 h; percent of clofoctol response, DMSO zero. 24,000 tested, under 10 active. AID 2465. caspase activation, % (no concentration beside the values); in the data active means caspase activation above about 5.9%
#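 Evaluation: Caspase-3/7 activity from luminescence increase | Assay system: A1-2A-BIM mouse embryonic fibroblasts | Quantity: 2500 MEF cells/well | Medium: RPMI-1640 plus 10% FBS | Detection: Caspase-Glo 3/7 luminescence, 1 h at room temperature | Dosing: 50 nL compound per well, pinned | Timing: Cells settled overnight, compound exposure 3 h at 37 °C, 5% CO2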
# INS-1E ATP HTS: INS-1E beta cell protection from cytokine death. INS-1E cytokine-induced death, ATP luminescence, 48 h; normalised: neutral wells 0, positive control 100. protection from cytokine-induced ATP loss, % at 10 µM. 20,000 compounds, 0.1% hits. AID 488910;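 active means mean replicate protection from cytokine-induced ATP loss at least 50% and at least 75% of replicates each reaching 50%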
#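 Assay system: INS-1E rat cells / Quantity: 8000 cells per well / Medium: RPMI without phenol red, 5% FBS / Probe or stimulus: three-cytokine cocktail (IFN-γ, TNF-α, IL-1β) / Dosing: one compound concentration, pin transfer / Timing: 48 h co-treatment, 10 min post-lysis read / Technique: CellTiter-Glo luminescence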
# Active calls of the source: *; x = no result shown.
SMILES,T cruzi intra,A1 apoptosis 2,INS-1E ATP HTS
COC(=O)CCCCCCC(=O)N/N=C/c1cc(I)cc(I)c1O,88.0*,0.9,26.9
C[C@@H]1CCCCO[C@H](CN(C)C(=O)Nc2ccccc2)[C@@H](C)CN([C@H](C)CO)C(=O)c2cc(NC(=O)Nc3ccc(C(F)(F)F)cc3)ccc2O1,70.2*,x,-44.1
C[C@H]1CN([C@@H](C)CO)C(=O)c2cccc(NC(=O)Nc3ccc(C(F)(F)F)cc3)c2O[C@H]1CN(C)Cc1ccc2c(c1)OCO2,85.4*,x,-34.0
C[C@H](CO)N1C[C@H](C)[C@H](CN(C)C)Oc2ncc(-c3ccccc3)cc2C1=O,63.1*,-1.2,x
COc1ccc(NC(=O)N(C)C[C@H]2Oc3c(NC(=O)c4nc5ccccc5s4)cccc3C(=O)N([C@H](C)CO)C[C@H]2C)cc1,-15.3,-0.9,-0.1
C[C@@H]1CN([C@H](C)CO)C(=O)c2cc(NC(=O)Nc3ccc(C(F)(F)F)cc3)ccc2O[C@H]1CN(C)Cc1ccc2c(c1)OCO2,36.5,x,-18.7
COc1ccc(S(=O)(=O)Nc2ccc3c(c2)CC(=O)N([C@H](C)CO)C[C@@H](C)[C@@H](CN(C)S(=O)(=O)c2cn(C)cn2)O3)cc1,-23.5,1.5,1.9
Cc1ccc(S(=O)(=O)N(C)C[C@H]2Oc3c(NC(=O)c4nc5ccccc5s4)cccc3C(=O)N([C@@H](C)CO)C[C@H]2C)cc1,15.6,0.3,-16.7
C[C@@H]1CN([C@H](C)CO)C(=O)c2cc(NC(=O)Nc3ccc4c(c3)OCO4)ccc2O[C@@H]1CN(C)Cc1ccc(Oc2ccccc2)cc1,61.6*,x,-12.3
C[C@H](CO)N1C[C@H](C)[C@H](CN(C)Cc2ccc(C(=O)Nc3ccccc3N)cc2)Oc2ccc(NC(=O)C3CCCCC3)cc2CC1=O,61.4*,x,28.6
C[C@H]1CN([C@@H](C)CO)C(=O)c2cccc(NC(=O)Nc3ccc(C(F)(F)F)cc3)c2O[C@@H]1CN(C)S(=O)(=O)c1ccc(F)cc1,21.2,x,-18.5
Cc1ccc(S(=O)(=O)N(C)C[C@@H]2Oc3ccc(NS(=O)(=O)c4ccc(Cl)cc4)cc3CC(=O)N([C@H](C)CO)C[C@H]2C)cc1,-8.7,x,1.5
Cc1cc(C(=O)Nc2cccc3c2O[C@H](CN(C)S(=O)(=O)c2cn(C)cn2)[C@@H](C)CN([C@@H](C)CO)C3=O)n(C)n1,-13.9,x,11.9
COc1ccc(S(=O)(=O)N(C)C[C@H]2Oc3c(NC(=O)Nc4ccc(F)cc4)cccc3C(=O)N([C@H](C)CO)C[C@@H]2C)cc1,0.7,x,-4.1
C[C@@H]1CN([C@@H](C)CO)C(=O)Cc2cc(NC(=O)Cc3ccccc3)ccc2O[C@@H]1CN(C)Cc1ccc(C(=O)Nc2ccccc2N)cc1,76.8*,-0.3,-13.7
C[C@H]1CN([C@@H](C)CO)C(=O)c2cc(NS(=O)(=O)c3ccc(Cl)cc3)ccc2O[C@H]1CN(C)S(=O)(=O)c1ccccc1,12.0,0.7,-22.1
C[C@@H]1CN([C@H](C)CO)C(=O)c2cc(NC(=O)c3ccccc3)ccc2O[C@@H](C)CCCCO[C@H]1CN(C)C(=O)Nc1ccc(C(F)(F)F)cc1,x,2.0,x
C[C@H](CO)N1C[C@H](C)[C@H](CN(C)Cc2ccc(Cl)c(Cl)c2)Oc2c(NC(=O)C3CCCCC3)cccc2C1=O,14.2,x,-40.7
O=C1O[C@@H](c2ccccc2)[C@@H](c2ccccc2)N2[C@@H](c3ccccc3OCCO)[C@]3(C(=O)Nc4ccccc43)[C@@H](C(=O)Nc3nc4ccccc4s3)[C@H]12,x,-0.7,x
C[C@@H]1CN([C@H](C)CO)C(=O)c2cccc(NC(=O)C3CCCCC3)c2O[C@H]1CN(C)Cc1ccc(Cl)c(Cl)c1,59.6*,0.0,-16.6
C[C@H]1CN([C@@H](C)CO)C(=O)Cc2cc(NC(=O)Nc3ccc(C(F)(F)F)cc3)ccc2O[C@H]1CN(C)Cc1ccc(-c2ccccc2)cc1,53.6,x,-78.8
C[C@H](CO)N1C[C@H](C)[C@@H](CN(C)S(=O)(=O)c2ccc(Cl)cc2)Oc2c(NC(=O)CCCCCC(=O)Nc3ccccc3N)cccc2C1=O,36.7,0.6,-2.3
C[C@@H]1CN([C@@H](C)CO)C(=O)c2cccc(NC(=O)NC3CCCCC3)c2O[C@@H]1CN(C)Cc1ccc(Cl)c(Cl)c1,-51.6,-0.6,-18.5
CCOC(=O)[C@H](Cc1ccccc1)NC(=O)Cn1cc(COc2ccccc2/C=C(C)/C=C/C(=O)NO)nn1,x,0.7,x
C[C@@H]1CN([C@H](C)CO)C(=O)c2cccc(NS(=O)(=O)c3ccc(Cl)cc3)c2O[C@@H]1CN(C)C(=O)Nc1ccc(C(F)(F)F)cc1,2.5,0.5,-33.1
SMILES,T cruzi intra,A1 apoptosis 2,INS-1E ATP HTS
C[C@H](CO)N1C[C@H](C)[C@@H](CN(C)CC2CCCCC2)OCCCC[C@H](C)Oc2ccc(NS(=O)(=O)c3cccs3)cc2C1=O,x,0.1,x
Cc1ccc(S(=O)(=O)Nc2ccc3c(c2)CC(=O)N([C@H](C)CO)C[C@H](C)[C@H](CN(C)S(=O)(=O)c2c(C)noc2C)O3)cc1,2.5,x,-1.4
COc1ccc(S(=O)(=O)N(C)C[C@@H]2Oc3c(NS(=O)(=O)c4ccccc4)cccc3C(=O)N([C@H](C)CO)C[C@H]2C)cc1,13.9,0.4,3.8
C[C@H](CO)N1C[C@H](C)[C@H](CN(C)S(=O)(=O)c2ccc(F)cc2)Oc2ccc(NC(=O)Nc3ccc(F)cc3)cc2CC1=O,23.1,-0.7,-6.6
CC(C)NC(=O)N(C)C[C@@H]1Oc2ccc(NC(=O)Nc3cccc4ccccc34)cc2C(=O)N([C@@H](C)CO)C[C@H]1C,-1.8,-0.8,5.0
C[C@@H]1CN([C@@H](C)CO)C(=O)Cc2cc(NS(=O)(=O)c3ccc(Cl)cc3)ccc2O[C@H]1CN(C)Cc1ccc(Oc2ccccc2)cc1,x,0.7,x
CNC[C@@H]1Oc2ccc(NS(=O)(=O)c3ccccc3)cc2C(=O)N([C@H](C)CO)C[C@@H]1C,-12.4,-0.2,-5.5
C[C@H](CO)N1C[C@H](C)[C@@H](CN(C)Cc2ccc(-c3ccccc3)cc2)Oc2c(NC(=O)c3ccc(-c4nccs4)cc3)cccc2C1=O,80.6*,x,-29.5
C[C@@H]1CN([C@H](C)CO)C(=O)Cc2cc(NC(=O)Nc3cccc4ccccc34)ccc2O[C@@H]1CN(C)Cc1ccc2c(c1)OCO2,71.2*,x,-34.2
C[C@H](CO)N1C[C@H](C)[C@H](CN(C)Cc2ccc(C(=O)Nc3ccccc3N)cc2)Oc2ccc(NC(=O)Nc3ccc4c(c3)OCO4)cc2C1=O,74.4*,-0.1,-2.7
C[C@@H]1CCCCO[C@H](CN(C)Cc2ccc(Cl)c(Cl)c2)[C@@H](C)CN([C@@H](C)CO)C(=O)c2cc(NS(=O)(=O)c3ccc(Cl)cc3)ccc2O1,x,1.3,x
C[C@H](CO)N1C[C@H](C)[C@@H](CN(C)CC2CC2)Oc2ccc(NC(=O)NC3CCCCC3)cc2CC1=O,x,-0.2,x
C[C@@H]1CN([C@@H](C)CO)C(=O)c2cccc(NC(=O)c3ccc(-c4nccs4)cc3)c2O[C@H]1CN(C)CC1CCCCC1,64.0*,1.1,-43.3

# Source: PubChem BioAssay (Broad Institute)
